# MEKK2 WT-MEK5 = modulators of MEK5 binding to wildtype MEKK2, primary screen, biochemical, multiplex bead flow cytometry, Alexa488-MEK5 | Mitogen-activated protein kinase kinase kinase 2 (Homo sapiens), Q9Y2U5 | Alexa488-MEK5 binding to MEKK2 WT; actives lie on both sides | binding response (% of control), % at 10 µM | hit rate 1.1% among 290,000 | AID 1531, 2009; in the data active = binding response below about 67% or above about 130%
# VIM-2 inhibitor = VIM-2 metallo-beta-lactamase inhibitors, primary screen, biochemical, epi-absorbance readout, Pseudomonas aeruginosa enzyme | inhibition, % at 5.6 µM | purified VIM-2, nitrocefin hydrolysis, epi-absorbance fluorescence | hit rate 0.89% among 290,000;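 active = inhibition above the mean of all tested compounds plus 3 SD, cutoff set per screening run, cut at about 7.5% in these data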;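 note: red hydrolysis product quenches plate fluorescence so inhibitors raise well fluorescence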
# MEKK2 mut-MEK5 = MEK5 binding signal on mutant MEKK2 PB1, primary screen, biochemical, multiplex bead flow cytometry, Alexa488-MEK5. hit rate 0.35% among 290,000. Alexa488-MEK5 binding to MEKK2 mutant. percent response, % at 10 µM; in the data active = percent response above about 24%, passing the limit was not always enough
# MEKK3 PB1 HTS = modulators of MEKK3-MEK5 PB1 binding, primary screen, biochemical, wildtype MEKK3, multiplex bead flow cytometry, Alexa488-MEK5; Mitogen-activated protein kinase kinase kinase 3 (Homo sapiens), Q99759; bead-based flow cytometry, Alexa488-MEK5 binding to MEKK3; actives lie on both sides; 0 = blocked by unlabeled MEK5, 100 = vehicle; binding response (% of control), % at 10 µM; hit rate 1.4% among 290,000; AID 1529, 2009;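 active = binding response more than 3 SD above or below the average of its plate-row segment, actives on both sides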;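 note: Alexa488 bead fluorescence after subtracting the streptavidin-only scavenger bead signal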
# Target sequence (Q99759 whole entry, looked up): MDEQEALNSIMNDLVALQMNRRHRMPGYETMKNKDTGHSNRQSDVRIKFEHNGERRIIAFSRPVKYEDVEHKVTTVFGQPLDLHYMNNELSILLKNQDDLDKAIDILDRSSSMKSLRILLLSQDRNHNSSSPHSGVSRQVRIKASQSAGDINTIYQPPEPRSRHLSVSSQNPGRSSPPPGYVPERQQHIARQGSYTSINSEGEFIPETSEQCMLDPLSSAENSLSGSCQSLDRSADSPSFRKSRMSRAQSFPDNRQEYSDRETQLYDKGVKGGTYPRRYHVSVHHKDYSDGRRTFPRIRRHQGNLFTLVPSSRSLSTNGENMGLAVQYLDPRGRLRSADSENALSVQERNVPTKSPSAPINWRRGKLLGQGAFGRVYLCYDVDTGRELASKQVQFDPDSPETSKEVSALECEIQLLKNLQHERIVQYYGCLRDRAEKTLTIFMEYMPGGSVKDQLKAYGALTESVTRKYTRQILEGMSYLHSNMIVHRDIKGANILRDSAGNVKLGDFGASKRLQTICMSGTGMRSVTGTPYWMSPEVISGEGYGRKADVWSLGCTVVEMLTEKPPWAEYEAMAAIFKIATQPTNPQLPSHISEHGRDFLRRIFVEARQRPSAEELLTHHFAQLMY
# IMP-1 inh = IMP-1 metallo-beta-lactamase inhibitors, primary screen, biochemical, epi-absorbance readout, Pseudomonas aeruginosa enzyme; metallo-beta-lactamase IMP-1 (Pseudomonas aeruginosa); purified IMP-1, nitrocefin hydrolysis, epi-absorbance fluorescence; inhibition, % at 5.6 µM; hit rate 0.45% among 290,000;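 active = inhibition above the mean plus 3 SD of all compounds in the same screening run, cut at about 4.5% in these data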
#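 Test system: recombinant IMP-1 enzyme, purified / Medium: HEPES buffer pH 7.1 with ZnSO4 and Brij 35 / Doses: single dose, 5.6 µM / Times: 25 °C, 15 min preincubation, 25 min reaction / Detection: Epi-absorbance via hydrolysed-nitrocefin quenching of white-plate fluorescence, 480/530 nm, EDTA stop / Evaluation: percent inhibition from optical density relative to buffer-blank wells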
# A number is an active result; i = inactive; nt = not tested or not shown; + = active, no number; [ ] = another dose, or the depositor's remark. An excerpt weighted towards active compounds, which were near 3.4% of everything screened.
SMILES,MEKK2 WT-MEK5,VIM-2 inhibitor,MEKK2 mut-MEK5,MEKK3 PB1 HTS,IMP-1 inh
O=C(O)Cn1cc(CN2CCOCC2)c2ccccc21,i,i,i,i,i
O=C(NC1CCCCC1)C(c1ccc(O)c(O)c1)N(C(=O)Cn1nnc2ccccc21)c1cccc(O)c1 (stereo not drawn),i,i,i,i,11
Cc1ccc2ccc3cccnc3c2n1,i,9.5,i,i,i
COc1ccc2c(CC(=O)OCC(=O)c3ccc(F)cc3)coc2c1,i,i,i,i,5.3
CC(=O)c1cccc(Nc2c3c(nc4ccccc24)CCC3)c1,i,10,i,i,i
O=C(NCC1CCCO1)c1cn(-c2ccccc2)nc1-c1ccccc1 (stereo not drawn),i,i,i,i,i
CCN(CC)CCNC(=O)C(=O)NCC1OCCN1S(=O)(=O)c1ccc(Cl)cc1 (stereo not drawn),142.0,i,i,i,i
CCCCc1ccc(-c2csc(/C(C#N)=C/c3ccco3)n2)cc1,i,i,i,i,i
COc1ccc2nc(C)cc(NCc3ccc(F)cc3)c2c1,nt,i,nt,54[inhibitor],i
Cc1ccc(NC(=O)C2CCCN(S(=O)(=O)c3cccc4nonc34)C2)cc1 (stereo not drawn),i,i,i,i,i
CC(=O)c1c(C)[nH]c(C(=O)NCCC2=CCCCC2)c1C,i,i,i,i,i
COc1cc2c(cc1OC)C(CC(=O)O)N(C(=O)CC1CCCC1)CC2 (stereo not drawn),i,i,i,i,i
Cc1cc(C(=O)C(C)OC(=O)C2=NNC(=O)CC2)c(C)n1-c1ccc(OC(F)F)cc1 (stereo not drawn),i,i,i,i,5.2
COc1cc(/C=C2/CCCC(C(=O)C(F)(F)F)=C2O)ccc1O,i,i,i,i,i
C=CCn1c(=N)c(S(=O)(=O)c2ccc(C)c(C)c2)cc2c(=O)n3ccccc3nc21,i,12,i,i,i
CCCCOC(=O)c1ccc(NC(=S)NC(=O)c2ccco2)cc1,i,i,i,i,i
COC(=O)c1cc(C)cc(=O)o1,i,i,i,i,i
CC1(C)Cc2c(sc(NC(=O)COc3cccc4ccccc34)c2C#N)C(C)(C)N1,i,i,i,i,19
CCOc1ccc2nc(N(CCN(C)C)C(=O)c3cc4ccccc4cc3OC)sc2c1,137,i,i,i,i
CCOC(=O)C(=CNc1ccc(-c2ccco2)c(Cl)c1)C(=O)OCC,i,i,i,i,6.4
COc1ccc(-n2nc3c(N4CCC(C(=O)N5CCC(C)CC5)CC4)nnc(C)c3c2C)cc1,476,i,920,139,i
CN1C(=O)N(C)c2ccc(C=O)c3cccc1c23,i,i,i,i,i
Cc1nc2ccccc2c2nc3ccccc3n12,nt,i,nt,nt,i
COc1cc2ncnc(NCc3cccc(Cl)c3)c2cc1OC,138,i,i,i,i
Cc1ccc2nc3c(c(Nc4cccc(O)c4)c2c1)CCC3,i,9.4,i,i,i
SMILES,MEKK2 WT-MEK5,VIM-2 inhibitor,MEKK2 mut-MEK5,MEKK3 PB1 HTS,IMP-1 inh
CCOC(=O)N1CCN(C(=O)c2ccc(OC)cc2)CC1,i,i,i,i,i
COc1ccc(NC(=O)CCC(=O)N(Cc2ccc(OC)c(OC)c2)c2nccs2)cc1,i,i,i,i,i
Cc1ccc(Cn2nnc3c(=O)n(CC(=O)N4CCCc5ccccc54)cnc32)cc1,i,i,i,i,i
CCCn1nc(C(=O)OCC(=O)c2c(N)n(C)c(=O)n(C)c2=O)c2ccccc2c1=O,i,11,i,i,i
O=C(CN(Cc1ccco1)C(=O)CCC(=O)Nc1ccccn1)NCCc1ccccc1,i,i,i,i,i
COc1ccc(-c2cc(C(F)(F)F)n3ncc(C(=O)NCc4ccco4)c3n2)cc1,i,8.2,i,i,i
COc1ccc(CCNC(=O)CC(NS(=O)(=O)c2ccc(NC(C)=O)cc2)C(C)C)cc1OC (stereo not drawn),i,i,i,i,i
Cc1ccc(CNc2cc(-c3nn4c(C)nnc4s3)ccc2C)s1,i,i,i,i,i
Cc1ccccc1-n1nc2c(c1NC(=O)c1c(-c3ccccc3Cl)noc1C)CSC2,nt,i,nt,nt,44
Nc1nonc1N/N=C\c1ccccc1,i,i,i,i,i
Nc1cc(=O)[nH]c(SCC(=O)Nc2nc3ccc([N+](=O)[O-])cc3s2)n1,i,i,i,i,i
CN(c1ncc(C(F)(F)F)cc1Cl)N1C(=O)c2cccc([N+](=O)[O-])c2C1=O,i,i,i,i,37
Cc1c(C(=S)Nc2ccccc2)cnn1-c1ccc([N+](=O)[O-])cc1,4.0,i,i,i,i
COc1ccc(OC)c(/C=C2\SC(=S)N(C(C(=O)O)c3ccccc3)C2=O)c1 (stereo not drawn),i,i,i,i,4.8
COc1ccc(C(=O)NCCN2CCCC2)cc1,i,i,i,i,i
CCC(Cc1ccccc1)n1c(=S)[nH]c2ccccc2c1=O (stereo not drawn),nt,i,+,136.0,i
CC1(C)Cc2c(sc(NC(=O)c3ccc(C(=O)c4ccccc4)cc3)c2C(N)=O)C(C)(C)N1,150,i,i,i,i
CCOC(=O)C(=CNc1cc(Cl)c(-c2ccco2)c(Cl)c1)C(=O)OCC,i,i,i,i,6.1
CCn1cc(C(=O)NCCc2ccccc2)c(=O)c2cc(F)c(N3CCN(C)CC3)cc21,i,i,i,i,i
COc1cc(NC(=O)c2ccc(F)cc2)c(OC)cc1NC(=O)CN1CCCCC1,i,i,i,i,i
CC1CCCCN1S(=O)(=O)c1ccc2c(c1)CCN2C(=O)C1CC1 (stereo not drawn),i,i,i,i,i
CCOC(=O)c1c(C)n(C)c2ccc(O)c(S(=O)(=O)c3ccccc3)c12,i,i,i,i,i
CCCNC(=O)c1ccc2c(c1)C1C3CCC(C3)C1C(c1ccccc1)N2 (stereo not drawn),i,i,i,i,i
CC(CNC(=O)c1cc(COc2c(F)cccc2F)on1)c1ccccc1 (stereo not drawn),i,i,i,i,i
CSc1cccc(NC(=S)Nc2ccc(F)cc2)c1,i,i,i,i,i
NC(=O)C(c1ccc(Cl)cc1)c1ccc(Sc2ccc(Cl)cc2)nn1 (stereo not drawn),i,i,i,i,i
CCC1=C/C(=C/N(C)c2ccccc2)C(=O)S1,i,i,i,i,6.1
N#CC1=C(N)Oc2n[nH]c(-c3cccs3)c2C1c1ccccc1C(=O)O (stereo not drawn),i,i,i,i,i

# Screening results deposited in PubChem by several laboratories.
